From ChEMBL document CHEMBL3739308, “Resveratrol-Related Polymethoxystilbene Glycosides: Synthesis, Antiproliferative Activity, and Glycosidase Inhibition” (J Nat Prod, 2015) come the findings set out here.

For one data set, the system named is SH-SY5Y. The data set is described as follows: Antiproliferative activity against human SH-SY5Y cells after 72 hrs by MTT-based Mosmann assay relative to control. The data set is classed as functional. An outline of the steps:
(§1)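 Cells seeded at (2.5−3.0) × 10^3 per well, treated after 24 h with compound at final 0.01−100 μM; 0.5−1% DMSO controls. Exposure 3 days (72 h) at 37 °C, 5% CO2; MTT read at 570 nm, 6−8 wells per value. GI50 by NCI formula 100(T − T0)/(C − T0) = 50 versus time-zero and DMSO-control OD; mean ± SD of four experiments.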

Data set [1] is described as follows: Antiproliferative activity against human Caco2 cells after 72 hrs by MTT-based Mosmann assay relative to control. Format: functional. To be noted: Caco-2, 72 h. An outline of the steps:
as §1

Data set [2] can be described thus: Drug level in phosphate buffer treated with (2R,3S,4S,5S)-2-[2-(4-Methoxystyryl)-4,6-dimethoxyphenoxy]-tetrahydro-6-hydroxymethyl-2H-pyran-3,4,5-triol at 5 x 10^-5 M at pH 7.2 at 37 degC after 72 hrs by HPLC analysis in presence of Aspergillus oryzae beta-galactosidase. To be noted: pH 7.2, 72 h. The data set is classed as ADME. An outline of the steps: (§2)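 Glycoside diluted from DMSO into 0.050 M Na2HPO4/KH2PO4 pH 7.2 to final 5.0 × 10−5 M (≤1.0% DMSO). Almond β-glucosidase (1.2 U/mL) or A. oryzae β-galactosidase (0.7 U/mL) added; 37 °C, shaking at 400 rpm, sampled up to 96 h. Enzyme-free controls run. Reversed-phase HPLC at 305 nm; released aglycone quantified against 10−5−10−6 M calibration curves. Triplicate.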

Data set [3] is described as follows: Inhibition of Saccharomyces cerevisiae alpha-glucosidase using pNP-alpha-Glc as substrate assessed as release of p-nitrophenol incubated for 2 hrs by spectrophotometric analysis. An outline of the steps:
(§3)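 Substrate at final 6.5 × 10−5 M in DMSO/0.050 M phosphate buffer pH 7.2, 25 °C, with five inhibitor levels (≤1.0% DMSO). Enzyme: 2.0 U/mL yeast α-glucosidase, 2 h; 2.9 U/mL almond β-glucosidase, 30 min. Nitrophenol release read at 400 nm; % inhibition from residual activity versus no-compound activity; IC50 = 50% inhibition. Triplicate; mean ± SD of three experiments.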

The target in data set [4] is β-galactosidase (Aspergillus Oryzae) (Aspergillus oryzae, UniProt Q2UCU3). The data set is described as follows: Inhibition of Aspergillus oryzae beta-galactosidase using oNP-beta-Gal as substrate assessed as release of o-nitrophenol incubated for 30 mins by spectrophotometric analysis. A digest of the protocol:
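Inhibition assay (modified Tsujii method) at 25 °C. Substrate at 6.5 × 10−5 M final in DMSO/phosphate buffer (Na2HPO4/KH2PO4 0.050 M, pH 7.2). Enzyme at 4.0 U/mL. Compound stocks 2.6−4.7 × 10−4 M, five concentrations; DMSO ≤1.0% final. Absorbance read at 400 nm. Percent inhibition taken from residual activity versus no-compound control. IC50 is the mean of three experiments.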

Data set [5] is described as follows: (§4) Half life in phosphate buffer assessed as almond beta-glucosidase-mediated compound hydrolysis at 5 x 10^-5 M at pH 7.2 at 37 degC measured within 96 hrs by HPLC analysis. The data set is classed as ADME. To be noted: prunus dulcis, buffer, pH 7.2, 96 h, 50 µM. An outline of the steps: as §2
The nature of data set [6]: Stability of the compound in phosphate buffer assessed as Aspergillus oryzae beta-galactosidase-mediated compound hydrolysis at 5 x 10^-5 M at pH 7.2 at 37 degC measured within 96 hrs by HPLC analysis. The data set is classed as ADME. To be noted: pH 7.2, 96 h, 50 µM. An outline of the steps:
as §2

Data set [7] in a line: Inhibition of almond beta-glucosidase using pNP-beta-Glc as substrate assessed as release of p-nitrophenol incubated for 30 mins by spectrophotometric analysis. The arrangement: species or system Prunus dulcis. Conditions: for pIC50: read-out: IC50; call rule not given here. An outline of the steps: as §3
The subject of another data set is beta-glucosidase. The data set is described as §4. The data set is classed as ADME. To be noted: prunus dulcis, almond beta-glucosidase in phosphate buffer, pH 7.2. An outline of the steps:
as §2

Another data set has as its system beta-galactosidase. The data set is described as follows: Half life in phosphate buffer assessed as Aspergillus oryzae beta-galactosidase-mediated compound hydrolysis at 5 x 10^-5 M at pH 7.2 at 37 degC measured within 96 hrs by HPLC analysis.
Data set [8] can be described thus: Antiproliferative activity against human Caco2 cells. Format: functional, cell-based. To be noted: Caco-2. An outline of the steps:
as §1

pIC50: −log10 of the molar value. Some results are limits rather than exact numbers.

Chain of β-galactosidase (Aspergillus Oryzae) (Q2UCU3 whole entry, looked up): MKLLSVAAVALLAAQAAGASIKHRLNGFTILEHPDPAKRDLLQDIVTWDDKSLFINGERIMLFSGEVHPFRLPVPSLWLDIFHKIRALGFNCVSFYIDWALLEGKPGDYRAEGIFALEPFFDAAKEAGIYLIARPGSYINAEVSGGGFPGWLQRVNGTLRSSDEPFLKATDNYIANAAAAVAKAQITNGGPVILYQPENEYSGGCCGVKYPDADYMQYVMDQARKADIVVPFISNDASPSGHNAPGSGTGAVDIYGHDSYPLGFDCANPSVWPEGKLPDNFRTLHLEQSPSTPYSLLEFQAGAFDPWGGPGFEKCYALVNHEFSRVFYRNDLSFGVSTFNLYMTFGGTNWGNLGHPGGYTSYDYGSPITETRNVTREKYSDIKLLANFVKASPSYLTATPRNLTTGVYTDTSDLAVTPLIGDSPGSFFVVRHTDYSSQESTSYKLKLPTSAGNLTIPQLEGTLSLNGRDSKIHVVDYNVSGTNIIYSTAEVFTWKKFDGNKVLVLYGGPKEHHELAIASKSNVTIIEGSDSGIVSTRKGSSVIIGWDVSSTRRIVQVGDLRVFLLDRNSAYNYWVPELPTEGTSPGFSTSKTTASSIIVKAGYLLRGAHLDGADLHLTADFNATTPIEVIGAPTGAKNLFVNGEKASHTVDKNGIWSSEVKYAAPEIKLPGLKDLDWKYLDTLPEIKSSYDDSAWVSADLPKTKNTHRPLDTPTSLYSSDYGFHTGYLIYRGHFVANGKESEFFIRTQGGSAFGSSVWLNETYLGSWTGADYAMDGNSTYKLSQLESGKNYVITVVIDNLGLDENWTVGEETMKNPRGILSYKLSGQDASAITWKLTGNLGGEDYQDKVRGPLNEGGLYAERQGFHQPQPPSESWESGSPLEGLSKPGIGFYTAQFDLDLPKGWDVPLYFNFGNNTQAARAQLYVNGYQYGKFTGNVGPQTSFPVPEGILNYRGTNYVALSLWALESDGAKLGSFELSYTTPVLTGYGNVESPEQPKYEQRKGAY

For `COc1cc(/C=C/c2cc(OC)cc(OC)c2O)cc(OC)c1`, the GI50 (in the data set on SH-SY5Y; in data set [1]) was greater than 10 µM in each case.
As for `COc1cc(/C=C/c2ccc(OC)c(OC)c2)c(O)c(OC)c1`, the GI50 came to 14.3 µM in the data set on SH-SY5Y and 3 µM in data set [1].
Consider `COc1ccc(/C=C/c2cc(OC)cc(OC)c2O)cc1`, for which the Drug metabolism entry in [2] is “metabolite_detected”. Also, the values for the GI50 (in the data set with SH-SY5Y; in [1]) were 4.5 µM and 5.8 µM, respectively.
`COc1ccc(/C=C/c2cc(OC)cc(OC)c2O[C@H]2O[C@H](CO)[C@H](O)[C@H](O)[C@H]2O)cc1`: the negative logarithm of the IC50 (pIC50) was 3.70 in data set [3], 3.53 in data set [4] and 3.46 in data set [7]. Moreover, the results for the GI50 (in the data set with SH-SY5Y; in data set [1]) were 48.4 µM and greater than 10 µM, respectively. The Stability entry in data set [5] and in data set [6] was “Stable” throughout.
Take `COc1cc(/C=C/c2cc(OC)cc(OC)c2O[C@H]2O[C@H](CO)[C@@H](O)[C@H](O)[C@H]2O)cc(OC)c1`: the pIC50 in data set [3] was 3.88; in [4] it was 3.53; in data set [7], 3.57. Moreover, the GI50 in the data set on SH-SY5Y is greater than 10 µM; in data set [1], 44.2 µM. Further, the half-life at 50 µM in the data set on beta-glucosidase is 70 h. Moreover, the Stability entry in data set [6] is reported as “Stable”.
As for `COc1cc(/C=C/c2ccc(OC)c(OC)c2)c(O[C@H]2O[C@H](CO)[C@@H](O)[C@H](O)[C@H]2O)c(OC)c1`, the pIC50 in data set [3] was 4.11; in data set [4], 3.59; in data set [7] it was 3.72. Also, the GI50 (with SH-SY5Y; in data set [1]) was greater than 10 µM throughout. Further, in the data set with beta-glucosidase, the half-life at 50 µM is 20 h. For the same molecule, the Stability entry in [6] was “Stable”.
For `COc1cc(/C=C/c2cc(OC)cc(OC)c2O[C@H]2O[C@H](CO)[C@H](O)[C@H](O)[C@H]2O)cc(OC)c1`, the pIC50 in data set [3] was 3.48; in data set [4], 3.53. In addition, the results for the GI50 (in the data set on SH-SY5Y; in data set [1]) were 22.5 µM and 16 µM, respectively. In addition, the Stability entry in [5] and in data set [6] was “Stable” in each case. Moreover, in [7], the IC50 entry was “Not Active”.
With `COc1ccc(/C=C/c2cc(OC)cc(OC)c2O[C@H]2O[C@H](CO)[C@@H](O)[C@H](O)[C@H]2O)cc1`, the results for the pIC50 in [3] and in data set [7] were 4.04 and 3.68, respectively. The results for the GI50 (in the data set with SH-SY5Y; in data set [1]) were 21.9 µM and greater than 10 µM, respectively. Besides, the half-life at 50 µM in the data set with beta-galactosidase was 77 h; with beta-glucosidase it was 11 h.
`COc1cc(/C=C/c2ccc(OC)c(OC)c2)c(O[C@H]2O[C@H](CO)[C@H](O)[C@H](O)[C@H]2O)c(OC)c1`: the results for the pIC50 in data set [3], in data set [4] and in data set [7] were 4.15, 3.52 and 3.77, respectively. Further, the GI50 (in the data set with SH-SY5Y; in data set [1]) was greater than 10 µM throughout. The Stability result in data set [5] and in data set [6] was “Stable” throughout.
For the molecule `COc1cc(/C=C/C(=O)CC(=O)/C=C/c2ccc(O)c(OC)c2)ccc1O` [CURCUMIN], the pIC50 in [8] was 4.99.
In turn, `CC/C(=C(/CC)c1ccc(O)cc1)c1ccc(O)cc1` [DIETHYLSTILBESTROL] gave a negative logarithm of the IC50 (pIC50) in data set [8] of 4.12.
For `O=c1[nH]cc(F)c(=O)[nH]1` [FLUOROURACIL], the GI50 in the data set on SH-SY5Y is 1.5 µM; in data set [1] it was 2.2 µM.
